Test results: ChEMBL document CHEMBL4043283, “Discovery and Preclinical Development of IIIM-290, an Orally Active Potent Cyclin-Dependent Kinase Inhibitor” (J Med Chem, 2018); call rule not given here
In brackets after ≈: the same amount, converted by molar mass.

Legend:
[1] = Pancreas to plasma partition coefficient, Kp of the compound in Sprague-Dawley rat at 30 mg/kg, po measured at 1 hr; type: ADME, organism-based; details: pancreas and plasma
[2] = Clearance in BALB/c mouse at 1 mg/kg, iv by LC-MS/MS analysis; type: ADME, organism-based; details: in vivo
[3] = AUC (0 to t) in BALB/c mouse at 10 mg/kg, po by LC-MS/MS analysis; type: ADME, organism-based; details: in vivo
[4] = molecular target: CDK2/Cyclin A2 (Homo sapiens) (UniProt P24941+P20248); assay: Inhibition of CDK2/cyclin A (unknown origin) at 0.5 uM using histone H1 as substrate after 30 mins in presence of [33P]-gamma-ATP by filter binding assay relative to control; type: protein-complex assay
Salmonella typhimurium [5] = assay: Mutagenicity in Salmonella typhimurium TA102 at 50 ug/plate in presence of liver S9 fraction by Ames test; type: toxicity; details: salmonella enterica subsp. enterica serovar typhimurium
Cytochrome P450 3A4 = Cytochrome P450 3A4 (Homo sapiens, UniProt P08684); assay: Inhibition of human CYP3A4 using fluorogenic substrate preincubated with co-factor for 10 mins followed by enzyme-substrate addition by fluorometric method; type: ADME
Cytochrome P450 3A4, sequence (P08684 whole entry): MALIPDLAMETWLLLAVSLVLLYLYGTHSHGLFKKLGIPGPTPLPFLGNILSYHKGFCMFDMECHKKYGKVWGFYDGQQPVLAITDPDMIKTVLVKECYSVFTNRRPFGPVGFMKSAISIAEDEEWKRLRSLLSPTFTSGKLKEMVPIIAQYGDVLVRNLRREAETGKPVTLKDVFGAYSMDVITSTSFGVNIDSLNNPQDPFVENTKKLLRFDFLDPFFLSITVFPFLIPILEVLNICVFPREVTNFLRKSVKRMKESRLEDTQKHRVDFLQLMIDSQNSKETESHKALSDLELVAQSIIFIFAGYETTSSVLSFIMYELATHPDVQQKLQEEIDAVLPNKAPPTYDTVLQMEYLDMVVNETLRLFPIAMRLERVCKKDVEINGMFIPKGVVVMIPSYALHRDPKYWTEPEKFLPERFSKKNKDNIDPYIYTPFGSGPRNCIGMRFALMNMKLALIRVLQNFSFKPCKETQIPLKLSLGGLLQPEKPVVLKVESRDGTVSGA
Procedure, shortened: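 Cofactor plus test item or vehicle, in triplicate, preincubated 10 min at 37 °C; prewarmed enzyme–substrate mix added and incubated at 37 °C with shaking. Quench: acetonitrile (CYP2C19, CYP3A4) or 0.25 M Tris in 60% methanol (CYP2C9, CYP2D6). Metabolite fluorescence read; % inhibition computed against enzyme controls and enzyme-free blanks.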

[6] = Thermodynamic equilibrium solubility of compound in SIF at pH 6.8 after 5 hrs by shake flask method; type: physicochemical; details: read-out: Therm_solubility
[7] = Protein binding in dog plasma at 3 uM after 5 hrs by equilibrium dialysis method; type: ADME, cell-free, Canis lupus familiaris; details: read-out: PPB (converted)
[8] = Tmax in BALB/c mouse at 10 mg/kg, po by LC-MS/MS analysis; type: ADME, organism-based; details: in vivo
Kidney = assay: Drug uptake in BALB/c mouse kidney at 30 mg/kg, po after 8 hrs; type: ADME, organism-based; details: in vivo
[9] = Cmax in Sprague-Dawley rat at 10 mg/kg, po by LC-MS/MS analysis; type: ADME, organism-based; parameters: dose 10 mg/kg, route oral; details: in vivo
[10] = Growth inhibition of human SW630 cells after 48 hrs by MTT assay; type: functional; details: SW630, 48 h
Procedure, shortened: (§1)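 Cancer cell lines sourced from the National Cancer Institute (USA). Cells kept in appropriate growth medium at 37 °C, 95% humidity, 5% CO2. Antiproliferation read by tetrazolium (MTT) assay. GI50 values were determined only for compounds selected after an initial single-concentration screen.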

[11] = Half life in BALB/c mouse at 10 mg/kg, po by LC-MS/MS analysis; type: ADME, organism-based; details: in vivo
CDK4/Cyclin D3 = CDK4/Cyclin D3 (Homo sapiens, UniProt P11802); assay: Inhibition of CDK4/cyclin D3 (unknown origin) after 30 mins in presence of [33P]-gamma-ATP by filter binding assay; type: protein-complex assay
CDK4/Cyclin D3, sequence (P11802 whole entry): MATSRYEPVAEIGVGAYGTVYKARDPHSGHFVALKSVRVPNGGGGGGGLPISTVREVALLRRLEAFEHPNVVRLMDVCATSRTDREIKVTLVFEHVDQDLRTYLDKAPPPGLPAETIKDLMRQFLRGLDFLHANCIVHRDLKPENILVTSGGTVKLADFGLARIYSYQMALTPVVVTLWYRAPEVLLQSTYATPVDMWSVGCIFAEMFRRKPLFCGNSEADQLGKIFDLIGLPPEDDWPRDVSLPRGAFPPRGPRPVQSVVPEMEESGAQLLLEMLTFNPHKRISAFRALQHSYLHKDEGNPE
CDK4/Cyclin D3, sequence (P30281 whole entry, further chain): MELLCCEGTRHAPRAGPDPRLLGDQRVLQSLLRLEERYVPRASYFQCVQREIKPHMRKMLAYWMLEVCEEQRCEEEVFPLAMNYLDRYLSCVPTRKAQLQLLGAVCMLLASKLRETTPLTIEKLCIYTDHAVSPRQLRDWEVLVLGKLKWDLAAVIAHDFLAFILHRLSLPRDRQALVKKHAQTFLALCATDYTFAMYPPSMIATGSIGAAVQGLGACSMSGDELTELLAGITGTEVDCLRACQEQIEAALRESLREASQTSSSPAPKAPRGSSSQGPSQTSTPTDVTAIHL

Salmonella typhimurium [12] = assay: Mutagenicity in Salmonella typhimurium TA1537 at 50 ug/plate in presence of liver S9 fraction by Ames test; type: toxicity; details: salmonella enterica subsp. enterica serovar typhimurium
CDK6/cyclin D1 = CDK6/cyclin D1 (Homo sapiens, UniProt Q00534); assay: Inhibition of CDK6/cyclin D1 (unknown origin) after 30 mins in presence of [33P]-gamma-ATP by filter binding assay; type: protein-complex assay
CDK6/cyclin D1, sequence (P24385 whole entry): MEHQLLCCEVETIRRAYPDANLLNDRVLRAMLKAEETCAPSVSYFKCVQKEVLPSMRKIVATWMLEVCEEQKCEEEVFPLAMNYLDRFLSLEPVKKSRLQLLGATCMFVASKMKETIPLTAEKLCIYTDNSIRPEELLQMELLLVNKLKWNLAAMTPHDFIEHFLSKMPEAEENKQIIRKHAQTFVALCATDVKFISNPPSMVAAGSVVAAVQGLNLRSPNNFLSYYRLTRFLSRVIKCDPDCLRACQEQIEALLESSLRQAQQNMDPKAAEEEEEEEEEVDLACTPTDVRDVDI
CDK6/cyclin D1, sequence (Q00534 whole entry): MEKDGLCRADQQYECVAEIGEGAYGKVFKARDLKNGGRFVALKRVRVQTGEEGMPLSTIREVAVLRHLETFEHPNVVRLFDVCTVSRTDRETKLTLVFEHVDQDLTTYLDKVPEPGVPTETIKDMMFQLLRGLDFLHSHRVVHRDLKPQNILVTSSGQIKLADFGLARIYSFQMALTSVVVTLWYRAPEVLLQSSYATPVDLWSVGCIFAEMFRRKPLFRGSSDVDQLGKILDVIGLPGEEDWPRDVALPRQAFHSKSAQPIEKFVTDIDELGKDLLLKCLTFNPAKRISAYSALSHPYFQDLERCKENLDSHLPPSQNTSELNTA

[13] = Tmax in Sprague-Dawley rat at 3 mg/kg, po by LC-MS/MS analysis; type: ADME, organism-based; details: in vivo
[14] = Half life in monkey hepatocytes at 3 uM after 180 mins by LC-MS/MS analysis; type: ADME, cell-based, Macaca mulatta, Hepatocyte; details: rhesus monkey
[15] = AUC in BALB/c mouse at 10 mg/kg, po by LC-MS/MS analysis; type: ADME, organism-based; details: in vivo
[16] = n-octanol-water partition co-efficient, log P of compound by shake flask method; type: physicochemical
[17] = Ratio of Cmax in Sprague-Dawley rat at 30 mg/kg, po to GI50 for human HL60 cells
[18] = Half life in rat liver S9 fraction preincubated for 5 mins followed by NADPH addition measured after 30 mins by LC-MS/MS analysis; type: ADME, tissue-based
Procedure, shortened: (§2)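 Parent loss followed over time to give half-life, with NADPH as cofactor for microsomal phase I metabolism.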

[19] = Half life in monkey liver microsomes at 100 uM after 30 mins by LC-MS/MS analysis; type: ADME, Macaca mulatta, microsome; details: rhesus monkey; procedure, shortened: as §2
[20] = Intrinsic clearance in monkey liver S9 fraction assessed per mg of protein preincubated for 5 mins followed by NADPH addition measured after 30 mins by LC-MS/MS analysis; type: ADME, tissue-based, Macaca mulatta; details: rhesus monkey, s9, 0.5 h
Caco-2 = assay: Growth inhibition of human Caco2 cells at 10 uM after 48 hrs by MTT assay relative to control; type: functional; details: Caco-2, 48 h, read-out: GI
Procedure, shortened: (§3)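 Single-concentration primary screen at 10 μM by MTT assay. Cells were NCI-sourced cancer lines grown in appropriate medium at 37 °C, 95% humidity, 5% CO2. Growth inhibition is expressed relative to control.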

[21] = Elimination half life in BALB/c mouse at 10 mg/kg, po by LC-MS/MS analysis; type: ADME, organism-based; details: in vivo, read-out: beta t1/2 (converted)
HCT-116 = assay: Antitumor activity against human HCT116 cells xenografted in CD1 nude mouse assessed as tumor growth inhibition at 50 mg/kg, po qd administered on day 10 to 25 post tumor inoculation relative to control; type: functional; details: HCT-116, po, 240 h, read-out: TGI
OVCAR-5 = assay: Growth inhibition of human OVCAR5 cells after 48 hrs by MTT assay; type: functional; details: OVCAR-5, 48 h; procedure, shortened: as §1
[22] = AUC (0 to infinity) in BALB/c mouse at 10 mg/kg, po by LC-MS/MS analysis; type: ADME, organism-based; parameters: dose 10 mg/kg, time infinity, route oral; details: in vivo
[23] = Chemical stability of compound in SGF at pH 1.2 assessed as parent compound remaining after 8 hrs by HPLC method; type: physicochemical; details: read-out: Stability
[24] = Half life in mouse liver S9 fraction preincubated for 5 mins followed by NADPH addition measured after 30 mins by LC-MS/MS analysis; type: ADME, tissue-based; procedure, shortened: as §2
PC-3 = assay: Growth inhibition of human PC3 cells after 48 hrs by MTT assay; type: functional; details: PC-3, 48 h; procedure, shortened: as §1
CDK1/Cyclin E = CDK1/Cyclin E (Homo sapiens, UniProt P06493); assay: Inhibition of CDK1/cyclin E (unknown origin) after 30 mins in presence of [33P]-gamma-ATP by filter binding assay; type: protein-complex assay
CDK1/Cyclin E, sequence (P06493 whole entry): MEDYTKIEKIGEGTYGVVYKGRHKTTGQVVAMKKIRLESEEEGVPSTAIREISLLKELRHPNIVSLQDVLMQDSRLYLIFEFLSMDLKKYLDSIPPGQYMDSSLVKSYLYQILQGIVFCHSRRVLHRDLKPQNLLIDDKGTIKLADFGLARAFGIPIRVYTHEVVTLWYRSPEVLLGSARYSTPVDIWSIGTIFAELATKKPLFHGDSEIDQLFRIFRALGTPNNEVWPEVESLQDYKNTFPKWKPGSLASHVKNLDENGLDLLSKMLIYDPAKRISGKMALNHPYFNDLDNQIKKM
CDK1/Cyclin E, sequence (P24864 whole entry, further chain): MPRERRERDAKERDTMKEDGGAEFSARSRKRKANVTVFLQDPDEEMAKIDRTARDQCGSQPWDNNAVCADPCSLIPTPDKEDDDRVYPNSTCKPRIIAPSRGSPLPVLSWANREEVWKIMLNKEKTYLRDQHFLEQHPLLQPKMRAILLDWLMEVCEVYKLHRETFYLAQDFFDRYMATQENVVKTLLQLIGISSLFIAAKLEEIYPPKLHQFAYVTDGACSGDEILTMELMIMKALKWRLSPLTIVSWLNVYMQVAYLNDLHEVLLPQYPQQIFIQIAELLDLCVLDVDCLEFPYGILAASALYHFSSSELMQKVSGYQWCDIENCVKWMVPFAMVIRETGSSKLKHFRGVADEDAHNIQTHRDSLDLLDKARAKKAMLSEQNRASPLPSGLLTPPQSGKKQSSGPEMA

[25] = Intrinsic clearance in human liver microsomes assessed per mg of protein at 100 uM after 30 mins by LC-MS/MS analysis; type: ADME, microsome; details: read-out: CLH
MCF7 = assay: Growth inhibition of human MCF7 cells at 10 uM after 48 hrs by MTT assay relative to control; type: functional; details: MCF7, 48 h, read-out: GI; procedure, shortened: as §3
Salmonella typhimurium [26] = assay: Mutagenicity in Salmonella typhimurium TA102 at 50 ug/plate in absence of liver S9 fraction by Ames test; type: toxicity; details: salmonella enterica subsp. enterica serovar typhimurium
[27] = molecular target: Cyclin-dependent kinase 4/cyclin D1 (Homo sapiens) (UniProt P11802+P24385); assay: Inhibition of full length wild type human CDK4/cyclin D1 expressed in mammalian expression system at 0.5 uM by KINOMEscan method relative to control
Procedure, shortened: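 Competition binding screen (KINOMEscan) at 0.5 μM; primary binding read out as % of control, lower values indicating stronger interaction.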

CN1CC[C@H](c2c(O)cc(O)c3c(=O)cc(/C=C/c4c(Cl)cccc4Cl)oc23)[C@H](O)C1
Kp at 1 h [1]: 4.1 | clearance [2]: 55.4 mL/min/kg | AUC(0-t) [3]: 4.5 µM·h | inhibition [4]: 90% | Activity (Salmonella typhimurium [5]): Non-Toxic | IC50 (Cytochrome P450 3A4): > 20000 nM | solubility thermodynamic at 5 h [6]: 2.18 µg/mL (≈ 4.72 µM) | fraction unbound at 5 h, 3 µM [7]: 0.05 | Tmax [8]: 0.25 to 1.71 h | Drug uptake (Kidney): Active | Cmax [9]: 900 nM | GI50 [10]: 300 nM | half-life [11]: 3.61 h | IC50 (CDK4/Cyclin D3): 22.5 nM | Activity (Salmonella typhimurium [12]): Non-Toxic | IC50 (CDK6/cyclin D1): 45 nM | Tmax [13]: 0.5 h | half-life at 3 µM [14]: 5.43 h | AUC [15]: 2.41 µM·h | logP [16]: 3.09 | Ratio [17]: 4 | half-life [18]: 0.517 h | half-life at 100 µM [19]: 0.417 h | CLint [20]: 25 µL/min/mg | inhibition of growth at 10 µM (Caco-2): 68% | half-life [21]: 4.65 h | inhibition in vivo at 50 mg/kg (HCT-116): 40 to 52% | GI50 (OVCAR-5): 7000 nM | AUC(0-inf) [22]: 4.4 µM·h | remaining at 8 h [23]: 100% | half-life [24]: 1.43 h | GI50 (PC-3): 3000 to 6000 nM | IC50 (CDK1/Cyclin E): 75.9 nM | microsomal CLint at 100 µM [25]: < 8.6 µL/min/mg | inhibition of growth at 10 µM (MCF7): 80% | Activity (Salmonella typhimurium [26]): Non-Toxic | inhibition [27]: > 98%
